Consider seven compounds from ChEMBL document CHEMBL4828745, “Discovery and Structure-Activity Relationships of Quinazolinone-2-carboxamide Derivatives as Novel Orally Efficacious Antimalarials” (J Med Chem, 2021).

SMILES strings stand for the structures. ≈ marks a conversion by molar mass, not a printed value.

The target in series [1] is T1, Interstitial collagenase (Homo sapiens) (UniProt P03956).
T1 sequence (whole entry): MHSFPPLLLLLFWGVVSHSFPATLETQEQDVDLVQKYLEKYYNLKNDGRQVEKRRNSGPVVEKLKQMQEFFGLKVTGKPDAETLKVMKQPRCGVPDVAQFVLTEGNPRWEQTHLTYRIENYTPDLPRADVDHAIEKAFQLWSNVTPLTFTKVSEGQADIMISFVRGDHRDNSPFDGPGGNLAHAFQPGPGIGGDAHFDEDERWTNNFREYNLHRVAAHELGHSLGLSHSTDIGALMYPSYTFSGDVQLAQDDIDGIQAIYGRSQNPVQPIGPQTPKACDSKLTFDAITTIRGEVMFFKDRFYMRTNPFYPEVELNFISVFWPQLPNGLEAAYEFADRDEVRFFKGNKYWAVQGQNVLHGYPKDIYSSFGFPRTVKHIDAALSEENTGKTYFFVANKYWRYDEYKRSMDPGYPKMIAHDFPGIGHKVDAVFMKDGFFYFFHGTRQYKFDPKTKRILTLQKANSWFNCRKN
As to the kind of experiment: Inhibition of human MMP1 assessed as fluorescence intensity using DNP-Pro-Cha-Gly-Cys(Me)-His-Ala-Lys(n-Me-Abz)-NH2 as substrate at 10 uM incubated for 20 mins relative to control.

For series [2], the target named is Matrix metalloproteinase-14 (Homo sapiens) (UniProt P50281). As to the kind of experiment: Inhibition of human MMP14 assessed as fluorescence intensity using Mca-Pro-Leu-Ala-Cys(p-OmeBz)-Trp-Ala-Arg(Dpa)-NH2 as substrate at 10 uM incubated for 60 mins relative to control.
The test system of series [3] is Plasmodium falciparum. The series can be described thus: Antiplasmodial activity against Plasmodium falciparum 3D7 infected in human erythrocyte assessed as intraerythrocytic growth inhibition incubated for 72 hrs by DAPI-staining based imaging analysis. In kind it is functional, organism-based. The settings on record: 3D7, 72 h. In short, it runs like this: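 P. falciparum 3D7 cultured in RPMI1640 with hypoxanthine, HEPES, 2.5 mg/mL AlbuMAX II and 5% human serum. Sorbitol-synchronized rings exposed 72 h at 37 °C under 5% CO2/5% O2, then DAPI-stained with saponin/Triton X-100 for 8 h in the dark. High-content imaging with spot detection. Duplicate points. Reference antimalarials run in each assay.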

The nature of series [4]: Apparent permeability of the compound from apical to basolateral side in human Caco-2 cells at 20 uM measured after 120 mins by LC-MS analysis. In kind it is ADME, cell-based. The gist of the method: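 Caco-2 monolayers, apical-to-basolateral direction, in pH 7.4 HBSS with 20 mM HEPES on both sides. Donor at nominal 20 μM, 0.1% DMSO final. Flux followed over 120 min. Quantified by LC-MS with mass balance to derive Papp.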
Background: Passage across Caco-2 layers is used to estimate intestinal permeability.

A short description of series [5]: Intrinsic clearance in mouse liver microsomes at […] by LC-MS/MS analysis. Format: ADME, Microsome. In short, it runs like this:
(§1)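 Liver microsomes (human, mouse or rat) at 0.4 mg/mL protein, 37 °C, with an NADPH-regenerating system. Compound at 0.25 or 0.5 μM. Acetonitrile/diazepam quench, LC-MS quantitation. CLint from the first-order degradation rate constant.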
(Liver microsomes are vesicles of endoplasmic reticulum, rich in cytochrome P450 enzymes.)

Series [6] can be described thus: Cytotoxicity against human HEK293 cells assessed as cell viability incubated for 72 hrs by Alamar blue assay. Format: cell-based. In short, it runs like this:
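HEK293 cells handled with the same incubation, compound addition and timing as the 72 h parasite assay. Alamar Blue, diluted in growth medium, was incubated 4 h at 37 °C/5% CO2, then 20 h at room temperature before plate read.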
For orientation: Alamar Blue is a resazurin reagent that responds to reducing activity.

The nature of series [7]: Intrinsic clearance in human liver microsomes at […] by LC-MS/MS analysis. Format: ADME, Microsome. In short, it runs like this:
as §1

A short description of series [8]: Intrinsic clearance in rat liver microsomes at […] by LC-MS/MS analysis. In kind it is ADME, Microsome. In short, it runs like this: as §1
Series [9] in a line: Kinetic solubility of the compound in pH 6.5 phosphate buffer by nephelometry. Format: physicochemical. The note with it: read-out: Kinetic_solubility. In short, it runs like this: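 DMSO stock spiked into pH 6.5 phosphate buffer (1% DMSO final). After 30 min, solubility range estimated by nephelometry.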
For series [10], the system named is Plasmodium falciparum. The series can be described thus: Antimalarial activity against Plasmodium falciparum Dd2 harbouring Pf-crt, Pf-mdrl,Pf-dhfr, Pf-dhps mutated loci assessed as inhibition of parasite growth incubated for […] by [3H]hypoxanthine incorporation assay based liquid scintillation counting method. In kind it is functional, organism-based. In short, it runs like this: (§2)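 Drug-resistant laboratory P. falciparum strains were compared against the sensitive strain NF54. Growth inhibition was read by a modified [3H]hypoxanthine incorporation assay over 72 h. IC50 is the mean of two independent biological replicates. Chloroquine and artesunate served as controls.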

The subject of series [11] is Plasmodium falciparum. As to the kind of experiment: Antimalarial activity against Plasmodium falciparum TM90C2b harbouring Pf-crt, Pf-mdrl,Pfd-hfr, Pf-cytbQ0 mutated loci assessed as inhibition of parasite growth incubated for […] by [3H]hypoxanthine incorporation assay based liquid scintillation counting method. In kind it is functional, organism-based. The gist of the method: as §2

Series [12] deals with Plasmodium falciparum. The series can be described thus: Antimalarial activity against Plasmodium falciparum Cam3.1 harbouring Pf-crt, Pf-mdrl,Pf-dhfr, Pf-dhps, pf-kelch13 mutated loci assessed as inhibition of parasite growth incubated for […] by [3H]hypoxanthine incorporation assay based liquid scintillation counting method. In kind it is functional, organism-based. The gist of the method:
as §2

The subject of series [13] is Plasmodium falciparum. As to the kind of experiment: Antimalarial activity against Plasmodium falciparum NF54 assessed as inhibition of parasite growth incubated for 72 hrs by [3H]hypoxanthine incorporation assay based liquid scintillation counting method.
Series [14] has as its system Plasmodium falciparum. The series can be described thus: Antimalarial activity against Plasmodium falciparum K1 harbouring Pf-crt, Pf-mdrl,Pf-dhfr, Pf-dhps mutated loci assessed as inhibition of parasite growth incubated for […] by [3H]hypoxanthine incorporation assay based liquid scintillation counting method. Format: functional, organism-based. In short, it runs like this: as §2

The subject of series [15] is Plasmodium falciparum. As to the kind of experiment: Antimalarial activity against Plasmodium falciparum 7G8 harbouring Pf-crt, Pf-mdrl,Pf-dhfr, Pf-dhps mutated loci assessed as inhibition of parasite growth incubated for […] by [3H]hypoxanthine incorporation assay based liquid scintillation counting method. Format: functional, organism-based. The gist of the method:
as §2

A short description of series [16]: Plasma clearance in Sprague-Dawley rat at 1 mg/kg, iv by LC-MS analysis. In kind it is ADME, organism-based. The gist of the method: (§3)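 Male Sprague Dawley rats (n = 3) dosed IV at 1 mg/kg with the Na·4H2O salt in 50% DMA/50% PEG400. Plasma concentration–time profiles were obtained, and non-compartmental parameters are given as mean ± SD.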
A short description of series [17]: AUC (0 to infinity) in Swiss outbred mouse at 0.95 mg/kg, iv by LC-MS analysis. Also noted: route intravenous, time infinity, dose 0.95 mg/kg. In kind it is ADME, organism-based. The note with it: in vivo.
Series [18] can be described thus: Clearance in Swiss outbred mouse blood at 0.95 mg/kg, iv by LC-MS analysis. Format: ADME, organism-based.
A short description of series [19]: Oral bioavailability in Sprague-Dawley rat at 5.6 mg/kg by LC-MS analysis. In kind it is ADME, organism-based. The note with it: in vivo. In short, it runs like this: (§4)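 Male Sprague Dawley rats (n = 3) dosed orally at 5.6 mg/kg with the Na·4H2O salt suspended in 0.5% methyl cellulose in water. Plasma was sampled over time. Bioavailability was taken relative to the 1 mg/kg IV arm.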

Series [20] is described as follows: AUC (0 to infinity) in Sprague-Dawley rat at 5.6 mg/kg, po by LC-MS analysis. Format: ADME, organism-based. Also noted: time infinity, route oral, dose 5.6 mg/kg. The note with it: in vivo. In short, it runs like this:
as §4

A short description of series [21]: Volume of distribution at steady state in Sprague-Dawley rat plasma at 1 mg/kg, iv by LC-MS analysis. In kind it is ADME, organism-based. The settings on record: read-out: Vdss. The gist of the method:
as §3

The nature of series [22]: AUC (0 to infinity) in Sprague-Dawley rat at 1 mg/kg, iv by LC-MS analysis. In kind it is ADME, organism-based. Also noted: route intravenous, time infinity, dose 1 mg/kg. The note with it: in vivo. The gist of the method: as §3
The nature of series [23]: Tmax in Sprague-Dawley rat at 5.6 mg/kg, po by LC-MS analysis. In kind it is ADME, organism-based. The note with it: in vivo. The gist of the method: as §4
Series [24] can be described thus: Cmax in Sprague-Dawley rat at 5.6 mg/kg, po by LC-MS analysis. Format: ADME, organism-based. Also noted: route oral, dose 5.6 mg/kg. The note with it: in vivo. In short, it runs like this: as §4
The nature of series [25]: Plasma clearance in Swiss outbred mouse at 0.95 mg/kg, iv by LC-MS analysis. In kind it is ADME, organism-based.
Series [26] in a line: Half life in Sprague-Dawley rat at 1 mg/kg, iv by LC-MS analysis. Format: ADME, organism-based. The note with it: in vivo. In short, it runs like this: as §3
Series [27] in a line: Half life in Sprague-Dawley rat at 5.6 mg/kg, po by LC-MS analysis. Format: ADME, organism-based. The note with it: in vivo. In short, it runs like this: as §4

As to `CCc1cccc(CNC(=O)c2nc3cccc(COCc4ccc(C(=O)O)cc4)c3c(=O)[nH]2)c1`, the figures for the inhibition in series [1] and in [2] were 11.3% and 10.8%, respectively.
Turning to `O=C(O)c1ccc(CCOc2c(F)ccc3nc(C(=O)NCC4CCCCC4)[nH]c(=O)c23)cc1`, the IC50 in the series with Plasmodium falciparum [3] was above 20000 nM. For the same compound, in [4], the Papp A→B at 2 h, 20 µM is 32 ×10⁻⁶ cm/s. Moreover, the CLH is 62 uL/ml.millig in series [5], 7 uL/ml.millig in series [7] and 740 uL/ml.millig in series [8]. The CC50 at 72 h in [6] is above 20000 nM. Further, the solubility kinetic in series [9] is below 1.6 µg/mL.
`CCN(CC)CCCC(C)Nc1ccnc2cc(Cl)ccc12` (centres undefined) [CHLOROQUINE]: the IC50 in the series with Plasmodium falciparum [10] worked out at 10 nM; in the series on Plasmodium falciparum [11], 67 nM; with Plasmodium falciparum [12], 160 nM.
Consider `C[C@H]1[C@H](OC(=O)CCC(=O)O)O[C@@H]2O[C@@]3(C)CC[C@H]4[C@H](C)CC[C@@H]1[C@@]24OO3` [ARTESUNATE], for which the IC50 in the series on Plasmodium falciparum [3] amounted to 0.6 nM; in the series with Plasmodium falciparum [10] it was 6 nM; in the series on Plasmodium falciparum [13] it was 6 nM; with Plasmodium falciparum [11], 2 nM; with Plasmodium falciparum [12], 4 nM; in the series on Plasmodium falciparum [14], 4 nM. Besides, the IC50 in the series with Plasmodium falciparum [15] was 3 nM.
`CCc1cccc(CNC(=O)c2nc3cccc(COCc4ccc(C(=O)[O-])cc4)c3c(=O)[nH]2)c1.O.O.O.O.[Na+]`: the clearance is 9.5 mL/min/kg in [16], 57 mL/min/kg in series [18] and 31 mL/min/kg in series [25]. The AUC(0-inf) was 1.1 µM·h in series [17], 6.9 µM·h in [20] and 3.7 µM·h in series [22]. In series [19], the bioavailability was 34%. For the same compound, the Vd in series [21] came to 0.88 L/kg. For the same compound, in [23], the Tmax was 0.5 h. This compound also came in with a Cmax in [24] of 1700 nM. The half-life is 5.3 h in series [26] and 3.2 h in series [27].
With `O=C(O)c1ccc(CCOc2c(F)ccc3nc(C(=O)NCc4ccccc4)[nH]c(=O)c23)cc1`, the IC50 with Plasmodium falciparum [3] worked out at 3670 nM. For the same compound, in series [4], the Papp A→B at 2 h, 20 µM was found to be 16 ×10⁻⁶ cm/s. In addition, the values for the CLH in series [5], in series [7] and in series [8] were 12 uL/ml.millig, 7 uL/ml.millig and 123 uL/ml.millig, respectively. Besides, the CC50 at 72 h in series [6] is above 20000 nM. Besides, in [9], the solubility kinetic came out at 6.3 µg/mL (≈ 13.7 µM).
Turning to `CCc1cccc(CNC(=O)c2nc3ccc(F)c(OCCc4ccc(C(=O)O)cc4)c3c(=O)[nH]2)c1`, the IC50 with Plasmodium falciparum [3] came to 420 nM. Moreover, the Papp A→B at 2 h, 20 µM in series [4] is 44 ×10⁻⁶ cm/s. The results for the CLH in [5] and in [8] were 69 uL/ml.millig and 485 uL/ml.millig, respectively. Moreover, in series [6], the CC50 at 72 h is above 20000 nM. The solubility kinetic in [9] was found to be 12.5 µg/mL (≈ 25.5 µM).

What is called inhibition is the share of the control response that was lost under treatment. In general, IC50 refers to the midpoint of a concentration-inhibition curve. For orientation: Papp A→B means the apparent permeability from the apical to the basolateral side of a cell layer. Usually CC50 stands for the concentration at which the toxic effect on the cells reaches its halfway point. For orientation: clearance means a measure of how efficiently the substance is removed, as volume per time. Lower therefore signals inefficient removal. A word on the AUC(0-inf): it is total exposure, with the tail of the curve extrapolated. Low values mean less exposure, high ones more exposure. The bioavailability is the share of a dose that reaches the circulation, judged against a reference dose that is usually intravenous. As a reminder, the Tmax is the time at which the peak concentration occurs. What is called Cmax is the highest concentration seen after dosing. In general, half-life refers to how long it takes for the measured level to halve. Low readings indicate rapid decline, high ones slow decline.
